The results in this text go back to ChEMBL document CHEMBL4350999, “Enhanced tumor retention of NTSR1-targeted agents by employing a hydrophilic cysteine cathepsin inhibitor” (Eur J Med Chem, 2019).

SMILES strings stand for the structures. Activity calls are given as the source filed them. The calls are words filed in the database; no cut-off is given here.

A short description of series [1]: Drug uptake in brain of SCID mouse xenografted with human HT-29 cells using 177Lu labelled compound at 0.37 MBq/mouse, iv co-treated with D-lysine at 40 mg/kg measured at 24 hrs by gamma counter analysis. In kind it is ADME, organism-based. Conditions: in vivo. The essentials:
(§1)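 Female SCID mice bore s.c. HT-29 xenografts (5 × 10^6 cells in Matrigel, about 80 mm3). D-lysine 40 mg/kg was co-injected i.v. with 10 μCi (0.37 MBq) of purified 177Lu-conjugate. Tissues were harvested at 24 h, weighed and gamma-counted, reported as %ID/g; mean ± SD, n = 5.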
For orientation: Xenograft models place foreign cells or tissue in a host animal.

In series [2] the target is T1, Procathepsin L (Homo sapiens, UniProt P07711). Briefly: Binding affinity to human liver cathepsin L assessed as protein-conjugate adduct formation at 0.74 MBq incubated for 30 mins in presence of DOTA-beta-ala-[N-alpha-Me8, Dmt11, Tle12] NT6-13 using 177Lu labelled compound by SDS-PAGE analysis. The following applies: 0.74 M. A digest of the protocol:
(§2)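 Purified human liver CatB or CatL (3 nM) in 50 mM sodium acetate/1 mM EDTA pH 5.0 incubated 30 min with 177Lu conjugate (500,000 cpm) in Tris/MgCl2/DTT buffer pH 5.5, alone or with E-64 (10 μM) or N1 (20 μM). Mixtures heated 85 °C 2 min, run on 16% tris-glycine gel at 110 V for 90 min, and read by phosphor autoradiography.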

A short description of series [3]: Ratio of drug uptake in SCID mouse xenograted with human HT-29 cells assessed as tumour retention to drug uptake in small intestine of SCID mouse xenografted with human HT-29 cells cotreated with D-lysine at 40 mg/kg measured after 24 hrs using 177Lu labelled compound. Type of series: ADME, organism-based, Tumor/Small intestine. The following applies: in vivo.
Series [4] is described as follows: Drug uptake in SCID mouse xenografted with human HT-29 cells assessed as tumour retention using 177Lu labelled compound at 0.37 MBq/mouse, iv co-treated with D-lysine at 40 mg/kg measured at 24 hrs by gamma counter analysis. The following applies: in vivo. In kind it is ADME, organism-based. The essentials:
(§3)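 Female SCID mice bearing s.c. flank HT-29 xenografts (5 × 10^6 cells in Matrigel, ~80 mm3). Given 10 μCi (0.37 MBq) 177Lu conjugate i.v. by tail vein; groups sacrificed at 4, 24, 72 h. Tissues weighed and gamma-counted as %ID/g, excretion as %ID; n = 5, mean ± SD. Blocking arms: colchicine 1 mg/kg i.p. beforehand, or D-lysine 40 mg/kg co-injected.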

Series [5] can be described thus: Drug uptake in lung of SCID mouse xenografted with human HT-29 cells pretreated for 1 hr with colchicine at 1 mg/kg, ip followed by 177Lu labelled compound at 0.37 MBq/mouse, iv measured at 24 hrs by gamma counter analysis. In kind it is ADME, organism-based. Conditions: in vivo. The essentials: (§4)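 HT-29 flank xenografts in female SCID mice (5 × 10^6 cells in Matrigel, about 80 mm3). Colchicine 1 mg/kg was given i.p. before a tail-vein injection of 10 μCi (0.37 MBq) of purified 177Lu-conjugate. Tissues were taken at 24 h, weighed and gamma-counted as %ID/g; mean ± SD, n = 5.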

Series [6] in a line: Drug uptake in large intestine of SCID mouse xenografted with human HT-29 cells using 177Lu labelled compound at 0.37 MBq/mouse, iv co-treated with D-lysine at 40 mg/kg measured at 24 hrs by gamma counter analysis. In kind it is ADME, organism-based. The following applies: in vivo. A digest of the protocol:
as §1

Series [7] in a line: Drug uptake in blood of SCID mouse xenografted with human HT-29 cells using 177Lu labelled compound at 0.37 MBq/mouse, iv co-treated with D-lysine at 40 mg/kg measured at 24 hrs by gamma counter analysis. In kind it is ADME, organism-based. Conditions: in vivo. A digest of the protocol:
as §3

A short description of series [8]: Ratio of drug uptake in SCID mouse xenograted with human HT-29 cells assessed as tumour retention to drug uptake in liver of SCID mouse xenografted with human HT-29 cells cotreated with D-lysine at 40 mg/kg measured after 24 hrs using 177Lu labelled compound. In kind it is ADME, organism-based, Tumor/Liver. Conditions: in vivo.
The nature of series [9]: Drug uptake in bone of SCID mouse xenografted with human HT-29 cells using 177Lu labelled compound at 0.37 MBq/mouse, iv co-treated with D-lysine at 40 mg/kg measured at 24 hrs by gamma counter analysis. The following applies: in vivo. In kind it is ADME, organism-based, Bone element. The essentials: as §1
For another series, the target named is Cathepsin B (Homo sapiens, UniProt P07858). The series is described as follows: Binding affinity to human liver cathepsin B assessed as protein-conjugate adduct formation at 0.74 MBq incubated for 30 mins in presence of E-64 using 177Lu labelled compound by SDS-PAGE analysis. Conditions: 0.74 M. The essentials: as §2
A short description of series [10]: Drug excretion in SCID mouse xenografted with human HT-29 cells using 177Lu labelled compound at 0.37 MBq/mouse, iv co-treated with D-lysine at 40 mg/kg measured at 24 hrs by gamma counter analysis. Type of series: ADME, organism-based. Conditions: in vivo. The essentials: as §3
Series [11] is described as follows: Drug uptake in muscle of SCID mouse xenografted with human HT-29 cells using 177Lu labelled compound at 0.37 MBq/mouse, iv co-treated with D-lysine at 40 mg/kg measured at 24 hrs by gamma counter analysis. In kind it is ADME, organism-based, Muscle tissue. The following applies: in vivo. A digest of the protocol: as §1
The nature of series [12]: Drug uptake in stomach of SCID mouse xenografted with human HT-29 cells using 177Lu labelled compound at 0.37 MBq/mouse, iv co-treated with D-lysine at 40 mg/kg measured at 24 hrs by gamma counter analysis. Type of series: ADME, organism-based. Conditions: in vivo. A digest of the protocol: (§5)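 HT-29 s.c. xenografts in female SCID mice. 177Lu conjugate given i.v. by tail vein at 10 μCi (0.37 MBq)/mouse, co-injected with D-lysine 40 mg/kg. Tissues were taken at 24 h, weighed and gamma counted. Uptake expressed as %ID/g (n = 5, mean ± SD); tumor-to-tissue ratios derived from these values.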

Series [13] can be described thus: Drug uptake in pancreas of SCID mouse xenografted with human HT-29 cells pretreated for 1 hr with colchicine at 1 mg/kg, ip followed by 177Lu labelled compound at 0.37 MBq/mouse, iv measured at 24 hrs by gamma counter analysis. The following applies: in vivo. In kind it is ADME, organism-based. The essentials:
as §4

The target in series [14] is T1, Procathepsin L. Briefly: Binding affinity to cathepsin L in human HT-29 cells assessed as intracellular adduct formation at 0.74 MBq incubated for 4 hrs and measured after 24 hrs in presence of DOTA-beta-ala-[N-alpha-Me8, Dmt11, Tle12] NT6-13 using 177Lu labelled compound by SDS-PAGE analysis. In kind it is cell-based. Also on record: dose or concentration left out as unconfirmed. The essentials: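 HT-29 cells (1 × 10^6/well) incubated 4 h at 37 °C with 177Lu conjugate (20 μCi, 0.74 MBq) in 1 mL medium, with or without E-64 (10 μM) or NTSR1 peptide N1 (20 μM). Cells washed and refed; at set times cells pooled, RIPA-lysed with protease inhibitor. Lysates heated 85 °C 2 min, run on 16% tris-glycine SDS-PAGE, and phosphor autoradiography taken after 72 h exposure.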

A short description of series [15]: Drug uptake in blood of SCID mouse xenografted with human HT-29 cells pretreated for 1 hr with colchicine at 1 mg/kg, ip followed by 177Lu labelled compound at 0.37 MBq/mouse, iv measured at 24 hrs by gamma counter analysis. In kind it is ADME, organism-based. The following applies: in vivo. A digest of the protocol: as §3
Series [16] in a line: Drug uptake in spleen of SCID mouse xenografted with human HT-29 cells using 177Lu labelled compound at 0.37 MBq/mouse, iv co-treated with D-lysine at 40 mg/kg measured at 24 hrs by gamma counter analysis. Type of series: ADME, organism-based. Conditions: in vivo. The essentials:
as §5

The nature of series [17]: Drug uptake in small intestine of SCID mouse xenografted with human HT-29 cells using 177Lu labelled compound at 0.37 MBq/mouse, iv co-treated with D-lysine at 40 mg/kg measured at 24 hrs by gamma counter analysis. In kind it is ADME, organism-based. Conditions: in vivo.

T1 sequence (P07711 114-333 limits assumed): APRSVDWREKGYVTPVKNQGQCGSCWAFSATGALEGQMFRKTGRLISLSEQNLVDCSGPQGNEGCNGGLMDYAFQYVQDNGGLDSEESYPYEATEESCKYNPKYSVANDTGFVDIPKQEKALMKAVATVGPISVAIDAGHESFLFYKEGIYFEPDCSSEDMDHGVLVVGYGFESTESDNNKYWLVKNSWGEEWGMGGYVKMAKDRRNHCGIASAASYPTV

Turning to `Cc1cc(O)cc(C)c1C[C@H](NC(=O)[C@@H]1CCCN1C(=O)[C@H](CCCNC(=N)N)NC(=O)[C@H](CCCNC(=N)N)N(C)C(=O)[C@@H]1CCCN1C(=O)[C@H](CCCCN)NC(=O)[C@@H](CO)NC(=O)[C@@H](CO)NC(=O)[C@@H](CO)NC(=O)[C@H](Cc1cn(CCNC(=O)[C@H](CCCNC(=N)N)NC(=O)[C@H](CC(C)C)NC(=O)C2OC2C(=O)O)nn1)NC(=O)CN1CCN(CC(=O)O)CCN(CC(=O)O)CCN(CC(=O)O)CC1)C(=O)N[C@H](C(=O)N[C@@H](CC(C)C)C(=O)O)C(C)(C)C` (stereo partly drawn), the Drug uptake is listed as 0.02 % ID/g in series [1]; 6 % ID/g in series [4]; 3.2 % ID/g in series [5]; 0.8 % ID/g in series [6]; 0.02 % ID/g in [7]; 0.6 % ID/g in [9]. The Drug uptake is 0.07 % ID/g in [11]; 0.21 % ID/g in [12]; 0.7 % ID/g in series [13]; 0.06 % ID/g in series [15]; 1.1 % ID/g in series [16]; 1.47 % ID/g in series [17]. The result on Procathepsin L [2] was Active. Also, the results for the Ratio in series [3] and in [8] were 4 and 9.6, respectively. Moreover, the result at Cathepsin B and on Procathepsin L [14] was inactive. Also, in series [10], the Drug excretion is 83 %ID.
